Measured values gathered from unrelated publications.
Compare with care: the assays were run in different laboratories.
CDK7: Cyclin-dependent kinase 7 (CDK7, Homo sapiens, UniProt P50613)
CDK7 with cyclin H: Cyclin-dependent kinase 7, with cyclin H (CDK7, Homo sapiens, UniProt P50613)

| SMILES | target | test | setting | endpoint | value |
| --- | --- | --- | --- | --- | --- |
| O=C(NCc1ncc(C(F)(F)F)cc1Cl)c1ccc2c(c1)C1(CCS(=O)(=O)CC1)[C@@H](C1CC1)N2S(=O)(=O)c1ccc(F)cc1 | CDK7 | cell-free assay, competition with immobilised ligand | 1 µM | remaining binding | 56% |
| CCCCCC[C@@H](C)/C=C(C)/C=C/C(=O)N[C@H]1CC2(O[C@H]1O)[C@@H]1O[C@@H]1C(=O)[C@@H]1O[C@@H]12 (some centres unmarked) | CDK7 with cyclin H | enzyme activity, inhibitor, ADP detection | 10 µM | inhibition | -18.5% |
| Cc1ccc(NC(=O)c2ccc(C)c(C(F)(F)F)c2)cc1C#Cc1nn(C2CCC(O)CC2)c2ncnc(N)c12 (centres unmarked) | CDK7 | cell-free assay | 10 µM | remaining signal | 103% |
| Oc1ccc(-c2nc(-c3ccncc3)c(-c3ccc(F)cc3)[nH]2)cc1 | CDK7 with cyclin H | cell-free assay | 0.5 µM | remaining signal | 99.4% |
| CN1C(=N)N(C)/C(=C/c2c[nH]c3ccccc23)C1=O | CDK7 with cyclin H | enzyme activity, inhibitor, ADP detection | 10 µM | inhibition | 34.1% |
| CCN(CC)c1ccc(C2=NNC(=O)CC2C)cc1[N+](=O)[O-] (centres unmarked) | CDK7 | enzyme activity, inhibitor | 10 µM | remaining activity | 96% |
| O=C1Nc2ccc(Cl)cc2C1=Cc1cc(Cl)c(O)c(Cl)c1 | CDK7 with cyclin H | cell-free assay | 0.5 µM | remaining signal | 96.7% |
| CC[C@]12CCCN3CCc4c(n(c5ccccc45)[C@@](O)(C(=O)OC)C1)[C@@H]32 | CDK7 with cyclin H | enzyme activity, inhibitor, ADP detection | 10 µM | inhibition | -20.8% |
| CC(C)(C)c1nc(-c2cccc(NS(=O)(=O)c3c(F)cccc3F)c2F)c(-c2ccnc(N)n2)s1 | CDK7 with cyclin H | enzyme activity, inhibitor, radiometric | 1 µM | remaining activity | 109% |
| O=C(Nc1cnn(-c2csc(C(=O)NC3COC3)c2)c1)Nc1c(F)cccc1Cl | CDK7 with cyclin H | enzyme activity, inhibitor | 5 µM | remaining activity | 95.8% |
| CC(=O)Nc1c(C(C)=O)c(=O)n(C)c2nc(-c3ccc(Cl)cc3Cl)c(-c3ccc(Cl)cc3)cc12 | CDK7 | cell-free assay, competition with immobilised ligand | 1 µM | remaining binding | 100% |
| COC1=C(OC)C(=O)C(C/C=C(\C)CC/C=C(\C)CC/C=C(\C)CC/C=C(\C)CC/C=C(\C)CC/C=C(\C)CC/C=C(\C)CC/C=C(\C)CC/C=C(\C)CCC=C(C)C)=C(C)C1=O | CDK7 with cyclin H | enzyme activity, inhibitor, ADP detection | 10 µM | inhibition | 6.6% |
| CC(C)c1ccc(NC(=O)c2cccs2)c(-c2nc3ccccc3[nH]c2=O)c1 | CDK7 | enzyme activity, inhibitor | 1 µM | activity vs control | 85% |
| C[C@H](c1ccc(F)cc1)N(Cc1cccc(C(=O)O)c1)C(=O)c1cnc2ccccc2c1 | CDK7 | cell-free assay, competition with immobilised ligand | 1 µM | remaining binding | 100% |
| O=C1C[C@@H](c2ccc(O)cc2)Oc2cc(O)cc(O)c21 | CDK7 with cyclin H | enzyme activity, inhibitor, ADP detection | 10 µM | inhibition | 3.7% |
| CNC(=O)c1ccc(Nc2ncc(C(F)(F)F)c(NCc3nccnc3N(C)S(C)(=O)=O)n2)cc1 | CDK7 | cell-free assay, competition with immobilised ligand | 0.1 µM | remaining binding | 59% |
| Cc1ccc(C(=O)Nc2ccc(CN3CCN(C)CC3)c(C(F)(F)F)c2)cc1C#Cc1cnc2cccnn12 | CDK7 | enzyme activity, inhibitor | 23.5 nM | remaining activity | 47% |
| Cn1cnc(Br)c1C1=CN(c2ncnc3[nH]cnc23)CCS1 | CDK7 | enzyme activity, inhibitor, radiometric | 2 µM | inhibition | 44.3% |
| C=C(C)[C@@H]1CC[C@]2(C(=O)O)CC[C@]3(C)[C@H](CC[C@@H]4[C@@]5(C)CC[C@H](O)C(C)(C)[C@@H]5CC[C@]43C)[C@@H]12 | CDK7 with cyclin H | enzyme activity, inhibitor, ADP detection | 10 µM | inhibition | 35.2% |
| COc1cc2ncnc(Nc3ccc(F)c(Cl)c3)c2cc1OCCCN1CCOCC1 | CDK7 with cyclin H | cell-free assay | 0.5 µM | remaining signal | 105% |
| O=C1C[C@@H](c2ccc(O)c(O[C@@H]3O[C@H](CO)[C@@H](O)[C@H](O)[C@H]3O)c2)Oc2cc(O[C@@H]3O[C@H](CO)[C@@H](O)[C@H](O)[C@H]3O)ccc21 | CDK7 with cyclin H | enzyme activity, inhibitor, ADP detection | 10 µM | inhibition | 36.6% |
| CN(C)C(=O)Cn1cc(-c2nc([C@@](C)(c3ccc(-c4cnc(N)nc4)cc3)C3CC3)no2)cn1 | CDK7 | cell-free assay, competition with immobilised ligand | 1 µM | remaining binding | 59% |
| Cn1cc2c3ccccc3nc-2c2ccccc21 | CDK7 with cyclin H | enzyme activity, inhibitor, ADP detection | 10 µM | inhibition | 38.3% |
| CN(c1ccnc(CNc2nc(Nc3ccc4c(c3)CC(=O)N4)ncc2C(F)(F)F)n1)S(C)(=O)=O | CDK7 | cell-free assay, competition with immobilised ligand | 1 µM | remaining binding | 3.5% |
| COc1cc(-c2cc(-c3ccc(N4CCNCC4)cc3)cnc2C)cc(OC)c1OC | CDK7 | enzyme activity, inhibitor | 0.1 µM | inhibition | 0% |
| CO[C@@H](C)c1c(Nc2ccc([C@@H](N(C)C(=O)C3CCS(=O)(=O)CC3)C(F)(F)F)cc2)cnc2cc(Cl)nn12 | CDK7 | cell-free assay, competition with immobilised ligand | 1 µM | remaining binding | 100% |
| CNC(=O)c1cc(Oc2ccc(NC(=O)Nc3ccc(Cl)c(C(F)(F)F)c3)cc2)ccn1 | CDK7 with cyclin H | enzyme activity, inhibitor | 10 µM | inhibition | -36% |
| CS(=O)(=O)N1CCCC(NC(=O)[C@H](CCC2CCCCC2)NC(=O)c2ccc(CNc3ncnc4c3nnn4-c3ccccc3)cc2)C1 (some centres unmarked) | CDK7 | cell-free assay, competition with immobilised ligand | 0.1 µM | remaining binding | 100% |
| CC(C)(O)[C@H]1CC[C@H](Nc2ccc3ncc(-c4cccc(C(F)(F)F)c4)n3n2)CC1 | CDK7 with cyclin H | enzyme activity, inhibitor | 1 µM | remaining activity | 96.6% |
